Data: the RNAGym collection of RNA variant scans (doi:10.1126/science.aae0568)
Fewer inactive variants are shown than the library holds.

B1: tRNA (parent)
chain: GUUCCGUUGGCGUAAUGGUAACGCGUCUCCCUCCUAAGGAGAAGACUGCGGGUUCGAGUCCCGUACGGAACG

Variants of: B1
Experiment: yeast fitness relative to wild type (ratio to wild type); higher = fitter; tRNA-Arg(CCU), competitive growth, 37 C, YPD
Outline: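 Changes in genotype frequencies gave Darwinian fitness relative to wild type. Frequencies were read by 100-nucleotide paired-end sequencing of gene amplicons before and after pooled Saccharomyces cerevisiae strains, carrying tRNA-Arg(CCU) gene variants at the native locus, were competed in YPD at 37°C for 24 hours in six replicates. A genotype was kept only with ≥ 100 starting reads, and estimates < 0.5 were set to 0.5.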

Variant | yeast fitness
C30G G58C C66G | 0.829
U7A G50C U53C C55U | ≤ 0.5
C5U C49U A65U | 0.644
U19A C30A A65G | 0.673
U16C C24G U28A A43C | ≤ 0.5
U26C C66G A69C | ≤ 0.5
U53G A57C | ≤ 0.5
U2C A36C | 0.543
C11G U28A G39A G48A C61G C66G | 0.561
C49G | 0.99
C49U | 0.995
U2A G12U C55U | ≤ 0.5
A14C G25A C66U | 0.541
U28C A37C A70C | ≤ 0.5
C5G U7C C30U G50C | ≤ 0.5
U19G C49U C60A | ≤ 0.5
U7G A21C G48C C55U G56A | ≤ 0.5
U2A G10A C49A U53C C62G | ≤ 0.5
G6A C34G C61G | 0.538
G6A A20U U26G C62U | ≤ 0.5
A15G U28C A37C | ≤ 0.5
U3G G25A | 0.768
U16C A37C C55G A69U | ≤ 0.5
C31G C33U A37C A65U | 0.538

Variant | yeast fitness
A42U A57U G58C | 0.542
G39A G56C | 0.603
U28C U47C A70G | 0.743
G9C U13C A20C | 0.706
G6C C24U U47C A57U | ≤ 0.5
A21C C22G A42C U47A U64C | ≤ 0.5
U19A G39C G63C | ≤ 0.5
U2C G50C G51A C55U | 0.582
U19G G56A G67U | ≤ 0.5
C24G C49U | 0.576
C11G G38A G58A C60U | ≤ 0.5
C11U U32A A42C | 0.545
C22A C31U A45G | 0.667
C30U A45C | 0.72
C46U G63A | 0.769
G6A C49U G63A | 0.688
G10C C34G A69U A70C | 0.711
A20C C34G A43C G56A C61U | 0.705
C11A A69C | 0.671
C5G G12U A45U A57U | ≤ 0.5
A45C A57C G68C | 0.517
U19A U53C | 0.806
C11U C60G C62U G68C | 0.505
A15C G48C C66U G67C | ≤ 0.5

Variant | yeast fitness
G17A C49A U54A | 0.614
G10A U47C C62U | 0.566
U7G U13A A42G C66G G67C | ≤ 0.5
C4U A14C C22A U54C C55G | ≤ 0.5
C31A A43G G68A | 0.657
A15U U28A G44A U64C | ≤ 0.5
A15C G18A U19G | ≤ 0.5
C34A A36U | 0.518
A14G A40C C60U C62G | ≤ 0.5
G6A C60G | 0.601
C5U A20U A36G A65U | ≤ 0.5
U8A G12C G17A C33U A40G G41C | ≤ 0.5
C4U C34G G52A A69C | ≤ 0.5
C5A C27A C34G U59C | 0.539
U16C C34A A37G U59A | ≤ 0.5
C5G A40U G44A C61A | 0.567
G17C C29U U53A C66A | ≤ 0.5
G9A G17U U35A G52A U59C C66A G67A | ≤ 0.5
U16A C22G C34U G51A | ≤ 0.5
C11A U13A C29A G48A C66U | ≤ 0.5
C4U C11G C24A C29U | ≤ 0.5
A42C A65C | 0.942
C27G C34G C55G U59C C60U G67U | ≤ 0.5
C4U G9A C27G U32A G52A | ≤ 0.5

Variant | yeast fitness
C11U G48A C62A | 0.762
G41A A42C G50C | 0.622
C4A A45U | 0.818
A14G U16G C29G G58A | ≤ 0.5
C5G G9C A42G C49U U54C | 0.533
A40C A42G | 0.886
C22G U32C | 1
G12C A20U C33U A37U A57U | ≤ 0.5
G18A U53A C66U | ≤ 0.5
G9C C24G C60U U64A | ≤ 0.5
G17C C33A | ≤ 0.5
C22U C24G C30U G44A G56A | ≤ 0.5
C5G G48C | 0.758
U2G A15G G17A G52C A65G | 0.558
A20C C33A A65U | ≤ 0.5
A14C A20C C30A C34G C66A | ≤ 0.5
U7A G23C C34G U35G A40U A70C | ≤ 0.5
U32A C46A U53A | ≤ 0.5
U8C U32A | 0.755
G51C U64C | 0.941
G25A A36U C49U | 0.545
A14U A21G C34G A57U A69U | 0.655
U16A G68U | 0.837
U2G A42C U47A G63C | 0.55

Variant | yeast fitness
U8G A43C G52A | 0.847
U3C C5G C11G A45C | ≤ 0.5
A20C G52C U54A | ≤ 0.5
C27A U28A A70U | ≤ 0.5
C4A C5A C29G G38C A65U | ≤ 0.5
G23C A57G G68A | 0.859
G12C A20U C30U A65G A69C | ≤ 0.5
U13A A57G A69C | 0.503
C11A C29A A42G | ≤ 0.5
A15G A42C C49A C62U A69C | ≤ 0.5
U28G A40U G56A | 1.02
G9C U13G U28C G41C A43C A45U U47C C49G U53G A69C | ≤ 0.5
U8A A15U C34U U64G | ≤ 0.5
C33U A42C C46A | ≤ 0.5
A20U A37C | 0.723
G10C C31A | 0.577
C22U G52A C55A C66U | 0.526
A43C C62A | 0.874
G39C G50A | 0.752
C4A A14U C34U | 0.763
U53C C61G G67A A69C | 0.552
G12C U35G | 0.677
G39C A43U G58C | 0.57
A65C A70G | 1.06

Variant | yeast fitness
A21U C29G C31G A43U G58A U59C | ≤ 0.5
U3A G18C U28A | ≤ 0.5
A20U C62U | 1.02
U8G A14G G18A U47A C55G | ≤ 0.5
C31G A45G A65G | 0.628
C5A A21U C55A C66U | ≤ 0.5
U8C A14U C49A | ≤ 0.5
U16C U59A G67C | 0.675
U28C C30U | 0.767
G44A U59C | 0.799
A40G C46A G67A | 0.563
G12A C30A C46G | 0.649
C4A A21G A45U A69U | 0.655
G12A C66U | 0.834
A20U G23A C61U | 0.561
C49A C60G A70U | ≤ 0.5
U8G A14U G50A | ≤ 0.5
C5G C29A G56A | 0.615
A37G G48A G50A U59G | 0.66
C29G U35A | 0.582
G6C C31G C33G U47C G51A | ≤ 0.5
C24G A37C G58A G68A | ≤ 0.5
G18A C34U A43C U53G G68C | ≤ 0.5
C11U A21G A43C | 0.649

Variant | yeast fitness
U35C G39C | 0.747
U16C U28G C30G A40C A42U | ≤ 0.5
U32C A40G | 0.66
G25A A36G | 0.962
U8A G56A | 0.701
A43U C46G A57G U64A A70G | ≤ 0.5
G10C A43G G52C C62U G63A | 0.531
C5G C33U G56C | 0.575
C5U C24G A40C A69C | 0.522
U2G U26A G52A | ≤ 0.5
C27G C49U A65U | ≤ 0.5
G12C A69G | 0.82
U3A G6C A20U A36U | 0.571
G10A A21G | 0.878
U2C C5G A45C A69U | 0.549
C5U U64C | 0.932
C11U A15G C27G C60U C62G C66G | ≤ 0.5
C5A C34G A43C | ≤ 0.5
C4A G18A G44C C46U C49U | ≤ 0.5
C5G G12A A14G C30G A45G G52A | ≤ 0.5
U7C A21C | 0.606
C24U G25C C61A | ≤ 0.5
U7C A14G G17A A69U A70U | 0.594
